Experimental data: ChEMBL document CHEMBL5260808, “Design of Phthalazinone Amide Histamine H1 Receptor Antagonists for Use in Rhinitis” (ACS Med Chem Lett, 2017)
Activity calls are given as the source filed them. The rule behind the calls is not given here.

Tests used:
Cavia porcellus [1] = assay: Antihistamine activity against conscious unrestrained ovalbumin and aluminum hydroxide sensitized guinea pigs assessed as inhibition of histamine-induced nasal congestion at 1 mg/ml, intranasal measured after 1 to 24 hrs relative to control; assay type: functional, organism-based; conditions: time 1-24 hrs
Summary of the method: (§1)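 Guinea pigs dosed intranasally with a 1 mg/mL solution (25 μL/nostril). Bilateral histamine challenge (15 or 10 mM, 25 μL/nostril, light isoflurane anesthesia) given 1 and 24 h after dosing. […] Comparison with vehicle-pretreated/histamine-challenged controls; mean ± SEM, n = 16–27 per group; p < 0.05.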

[2] = target: D(1A) dopamine receptor (Homo sapiens) (UniProt P21728); assay: Inhibition of human dopamine D1 receptor at 1 uM relative to control
D(1A) dopamine receptor (Homo sapiens), sequence (P21728 whole entry): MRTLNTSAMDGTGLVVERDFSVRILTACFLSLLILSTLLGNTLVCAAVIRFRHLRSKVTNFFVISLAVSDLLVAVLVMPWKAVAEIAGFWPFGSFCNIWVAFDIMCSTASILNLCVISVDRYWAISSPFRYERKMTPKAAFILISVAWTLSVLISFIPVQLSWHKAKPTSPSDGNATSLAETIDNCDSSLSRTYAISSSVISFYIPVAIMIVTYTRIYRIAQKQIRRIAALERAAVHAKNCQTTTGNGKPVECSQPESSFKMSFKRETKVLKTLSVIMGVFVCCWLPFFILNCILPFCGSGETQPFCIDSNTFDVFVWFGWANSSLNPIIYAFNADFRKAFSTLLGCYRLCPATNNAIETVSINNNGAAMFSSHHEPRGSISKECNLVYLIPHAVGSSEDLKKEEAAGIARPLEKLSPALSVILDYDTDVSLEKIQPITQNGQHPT

[3] = target: D(2) dopamine receptor (Homo sapiens) (UniProt P14416); assay: Inhibition of human dopamine D2S receptor at 1 uM relative to control
D(2) dopamine receptor (Homo sapiens), sequence (P14416 whole entry): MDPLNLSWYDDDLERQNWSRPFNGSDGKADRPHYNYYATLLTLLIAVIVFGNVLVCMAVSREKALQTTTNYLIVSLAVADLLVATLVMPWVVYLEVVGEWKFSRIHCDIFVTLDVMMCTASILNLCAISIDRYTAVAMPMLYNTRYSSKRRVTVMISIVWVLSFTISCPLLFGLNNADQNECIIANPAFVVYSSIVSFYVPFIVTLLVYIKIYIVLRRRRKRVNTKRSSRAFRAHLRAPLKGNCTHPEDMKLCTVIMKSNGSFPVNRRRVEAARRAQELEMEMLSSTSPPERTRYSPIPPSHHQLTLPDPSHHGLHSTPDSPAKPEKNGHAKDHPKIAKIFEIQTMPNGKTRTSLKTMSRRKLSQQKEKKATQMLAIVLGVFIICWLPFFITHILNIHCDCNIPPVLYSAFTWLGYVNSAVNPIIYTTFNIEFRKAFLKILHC

[4] = target: 5-hydroxytryptamine receptor 2A (Homo sapiens) (UniProt P28223); assay: Inhibition of human 5-HT2A receptor at 1 uM relative to control
5-hydroxytryptamine receptor 2A (Homo sapiens), sequence (P28223 whole entry): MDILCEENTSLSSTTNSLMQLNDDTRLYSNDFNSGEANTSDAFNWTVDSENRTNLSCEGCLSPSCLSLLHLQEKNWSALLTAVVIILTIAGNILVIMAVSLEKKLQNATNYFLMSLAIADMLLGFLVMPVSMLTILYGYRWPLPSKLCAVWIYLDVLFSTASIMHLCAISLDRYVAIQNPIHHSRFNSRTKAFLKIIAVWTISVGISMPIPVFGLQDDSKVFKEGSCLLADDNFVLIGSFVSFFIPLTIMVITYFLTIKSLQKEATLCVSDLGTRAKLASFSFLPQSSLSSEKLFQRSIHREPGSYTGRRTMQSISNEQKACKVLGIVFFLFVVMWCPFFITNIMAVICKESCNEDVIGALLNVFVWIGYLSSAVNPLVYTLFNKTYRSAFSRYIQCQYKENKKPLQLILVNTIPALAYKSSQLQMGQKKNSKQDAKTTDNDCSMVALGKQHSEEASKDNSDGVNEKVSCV

[5] = target: 5-hydroxytryptamine receptor 6 (Homo sapiens) (UniProt P50406); assay: Inhibition of human 5-HT6 receptor at 1 uM relative to control
5-hydroxytryptamine receptor 6 (Homo sapiens), sequence (P50406 whole entry): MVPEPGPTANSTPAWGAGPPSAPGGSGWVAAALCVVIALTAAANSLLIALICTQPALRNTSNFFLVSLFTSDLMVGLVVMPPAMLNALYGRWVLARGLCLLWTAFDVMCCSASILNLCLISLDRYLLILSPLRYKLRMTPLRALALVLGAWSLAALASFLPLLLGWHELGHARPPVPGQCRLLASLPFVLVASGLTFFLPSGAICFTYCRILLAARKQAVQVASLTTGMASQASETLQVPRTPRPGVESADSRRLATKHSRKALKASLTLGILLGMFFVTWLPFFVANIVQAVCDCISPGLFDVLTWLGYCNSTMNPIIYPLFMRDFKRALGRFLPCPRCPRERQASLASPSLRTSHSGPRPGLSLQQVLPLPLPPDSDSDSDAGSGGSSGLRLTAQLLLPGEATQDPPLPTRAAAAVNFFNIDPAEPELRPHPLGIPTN

[6] = target: 5-hydroxytryptamine receptor 7 (Homo sapiens) (UniProt P34969); assay: Inhibition of human 5-HT7 receptor at 1 uM relative to control
5-hydroxytryptamine receptor 7 (Homo sapiens), sequence (P34969 whole entry): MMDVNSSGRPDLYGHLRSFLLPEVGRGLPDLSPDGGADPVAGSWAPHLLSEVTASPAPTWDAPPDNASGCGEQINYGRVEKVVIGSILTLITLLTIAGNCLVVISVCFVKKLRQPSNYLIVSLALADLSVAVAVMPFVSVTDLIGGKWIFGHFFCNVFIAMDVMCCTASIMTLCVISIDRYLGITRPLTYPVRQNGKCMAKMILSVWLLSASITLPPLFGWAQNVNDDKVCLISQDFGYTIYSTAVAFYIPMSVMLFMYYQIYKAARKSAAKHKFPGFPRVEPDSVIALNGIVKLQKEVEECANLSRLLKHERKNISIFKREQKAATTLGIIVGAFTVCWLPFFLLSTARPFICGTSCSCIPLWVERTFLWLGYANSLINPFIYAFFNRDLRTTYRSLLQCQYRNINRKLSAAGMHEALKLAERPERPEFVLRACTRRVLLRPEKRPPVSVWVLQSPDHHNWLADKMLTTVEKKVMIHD

Histamine H1 receptor [7] = target: T1, Histamine H1 receptor (Homo sapiens, UniProt P35367); assay: Antagonist potency at human H1 receptor; conditions: read-out: pA2 (converted)
T1 sequence (P35367 whole entry): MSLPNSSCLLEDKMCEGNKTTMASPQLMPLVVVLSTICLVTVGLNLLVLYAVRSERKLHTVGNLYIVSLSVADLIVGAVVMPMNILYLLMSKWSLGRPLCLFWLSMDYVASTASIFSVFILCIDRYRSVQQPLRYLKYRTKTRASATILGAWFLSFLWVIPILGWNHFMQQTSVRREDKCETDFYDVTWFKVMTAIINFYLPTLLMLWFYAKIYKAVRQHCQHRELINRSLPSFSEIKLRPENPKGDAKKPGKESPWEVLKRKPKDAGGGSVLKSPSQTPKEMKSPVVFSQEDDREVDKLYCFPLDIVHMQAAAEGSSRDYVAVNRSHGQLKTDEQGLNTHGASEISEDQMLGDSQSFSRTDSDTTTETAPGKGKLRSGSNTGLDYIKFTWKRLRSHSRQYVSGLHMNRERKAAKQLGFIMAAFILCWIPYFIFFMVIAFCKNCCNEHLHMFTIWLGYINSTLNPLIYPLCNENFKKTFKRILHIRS

Histamine H1 receptor [8] = target: T1, Histamine H1 receptor; assay: Antagonist activity against recombinant human H1 receptor expressed in CHO cells incubated for 30 mins by FLIPR analysis; assay type: cell-based
[9] = target: T2, Alpha-1A adrenergic receptor (Homo sapiens, UniProt P35348); assay: Antagonist activity against recombinant human adrenergic alpha1A receptor expressed in Rat1 cells incubated for 30 mins by FLIPR analysis; assay type: cell-based
T2 sequence (P35348 whole entry): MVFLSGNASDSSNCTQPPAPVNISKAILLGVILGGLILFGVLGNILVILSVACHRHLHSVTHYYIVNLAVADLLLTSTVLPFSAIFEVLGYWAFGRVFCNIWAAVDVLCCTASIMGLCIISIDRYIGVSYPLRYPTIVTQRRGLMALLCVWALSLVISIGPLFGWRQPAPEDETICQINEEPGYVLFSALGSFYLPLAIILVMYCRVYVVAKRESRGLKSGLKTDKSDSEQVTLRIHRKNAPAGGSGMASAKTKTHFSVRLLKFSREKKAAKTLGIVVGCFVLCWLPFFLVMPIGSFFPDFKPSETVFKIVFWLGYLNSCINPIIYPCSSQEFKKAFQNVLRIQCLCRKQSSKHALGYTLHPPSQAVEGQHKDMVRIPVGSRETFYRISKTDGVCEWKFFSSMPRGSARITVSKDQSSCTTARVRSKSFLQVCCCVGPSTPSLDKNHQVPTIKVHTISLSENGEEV
Summary of the method: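 Human α1A or α1B adrenoceptor in fibroblast cells. Plate-based calcium imaging.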

[10] = target: T3, Alpha-1B adrenergic receptor (Homo sapiens, UniProt P35368); assay: Antagonist activity against recombinant human adrenergic alpha1B receptor expressed in CHO cells incubated for 30 mins by FLIPR analysis; assay type: cell-based
T3 sequence (P35368 whole entry): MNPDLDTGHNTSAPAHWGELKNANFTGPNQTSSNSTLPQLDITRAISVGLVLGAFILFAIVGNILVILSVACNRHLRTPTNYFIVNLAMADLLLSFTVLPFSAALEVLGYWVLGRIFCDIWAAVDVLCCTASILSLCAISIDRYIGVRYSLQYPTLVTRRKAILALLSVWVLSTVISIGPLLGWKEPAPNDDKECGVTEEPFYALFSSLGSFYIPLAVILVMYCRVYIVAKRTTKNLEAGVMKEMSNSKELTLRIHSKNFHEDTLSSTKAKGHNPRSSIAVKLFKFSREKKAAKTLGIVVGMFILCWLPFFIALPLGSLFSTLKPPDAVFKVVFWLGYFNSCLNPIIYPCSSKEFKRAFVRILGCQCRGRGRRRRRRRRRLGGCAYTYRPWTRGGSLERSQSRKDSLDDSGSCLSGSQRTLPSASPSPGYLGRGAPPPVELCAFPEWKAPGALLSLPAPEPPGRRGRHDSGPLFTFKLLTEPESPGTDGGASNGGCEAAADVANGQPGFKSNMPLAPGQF

[11] = Distribution coefficient, log D of compound in n-octanol and phosphate buffered saline at pH 7.4 by HPLC analysis; assay type: physicochemical
[12] = target: Voltage-gated inwardly rectifying potassium channel KCNH2 (Homo sapiens, UniProt Q12809); assay: Displacement of [3H]dofetilide from human ERG expressed in CHO-K1 cell membrane measured after 45 mins by topcount scintillation counting method; assay type: toxicity, cell membranes
Voltage-gated inwardly rectifying potassium channel KCNH2, sequence (Q12809 whole entry): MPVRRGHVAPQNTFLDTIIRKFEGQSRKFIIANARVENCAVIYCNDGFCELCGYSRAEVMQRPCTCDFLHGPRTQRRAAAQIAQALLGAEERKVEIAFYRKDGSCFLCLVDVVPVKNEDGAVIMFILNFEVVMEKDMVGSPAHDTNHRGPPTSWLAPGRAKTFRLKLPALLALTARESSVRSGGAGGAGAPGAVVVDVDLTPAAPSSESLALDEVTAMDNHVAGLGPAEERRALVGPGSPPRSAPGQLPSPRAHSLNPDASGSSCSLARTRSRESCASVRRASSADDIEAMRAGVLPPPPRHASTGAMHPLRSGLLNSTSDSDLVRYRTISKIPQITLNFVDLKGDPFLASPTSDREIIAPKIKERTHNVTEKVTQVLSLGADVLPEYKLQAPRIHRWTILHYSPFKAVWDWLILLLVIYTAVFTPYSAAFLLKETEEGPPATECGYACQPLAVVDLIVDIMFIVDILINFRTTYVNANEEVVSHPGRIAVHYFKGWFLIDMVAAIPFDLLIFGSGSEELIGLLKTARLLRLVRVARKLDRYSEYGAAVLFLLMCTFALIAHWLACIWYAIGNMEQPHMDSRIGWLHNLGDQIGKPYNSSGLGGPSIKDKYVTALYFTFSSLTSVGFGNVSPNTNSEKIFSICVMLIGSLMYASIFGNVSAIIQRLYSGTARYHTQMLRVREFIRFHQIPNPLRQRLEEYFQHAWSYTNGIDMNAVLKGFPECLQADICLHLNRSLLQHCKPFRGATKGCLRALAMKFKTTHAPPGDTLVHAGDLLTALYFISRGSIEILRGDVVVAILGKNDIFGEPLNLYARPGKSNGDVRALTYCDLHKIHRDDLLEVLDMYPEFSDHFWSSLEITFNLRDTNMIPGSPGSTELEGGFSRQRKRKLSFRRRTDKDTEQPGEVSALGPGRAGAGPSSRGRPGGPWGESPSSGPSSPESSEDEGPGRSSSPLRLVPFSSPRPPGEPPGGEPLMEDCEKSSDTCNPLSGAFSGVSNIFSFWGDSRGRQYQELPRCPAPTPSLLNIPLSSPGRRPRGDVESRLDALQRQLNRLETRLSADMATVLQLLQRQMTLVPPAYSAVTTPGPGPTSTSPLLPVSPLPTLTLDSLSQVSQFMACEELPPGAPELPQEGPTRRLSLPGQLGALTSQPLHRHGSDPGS

Cavia porcellus [13] = assay: Antihistamine activity against conscious unrestrained ovalbumin and aluminum hydroxide sensitized guinea pigs assessed as inhibition of histamine-induced nasal congestion by measuring time duration of action at 1 mg/ml, intranasal measured after 1 to 24 hrs; assay type: functional; conditions: time 1-24 hrs; summary of the method: as §1
[14] = Drug metabolism in human hepatocytes assessed as metabolite formation at 10 uM measured after 3 hrs by LC-MS/MS analysis; assay type: ADME, cell-based, Hepatocyte
Summary of the method: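 Cryopreserved human hepatocytes incubated with compound (10 μM initial) for 3 h. Metabolites detected and profiled by LC–MS/MS.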

[15] = Drug metabolism in monkey intestinal microsomes assessed as rate of metabolism; assay type: ADME, Macaca mulatta, Intestine; conditions: rhesus monkey
Summary of the method: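 Intestinal microsomes from monkey; in vitro rate of metabolism given in mL/min/g.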

[16] = Drug metabolism in dog liver microsomes assessed as rate of metabolism; assay type: ADME, Canis lupus familiaris
[17] = Drug metabolism in human liver microsomes assessed as rate of metabolism; assay type: ADME
[18] = Drug metabolism in rat liver microsomes assessed as rate of metabolism; assay type: ADME
[19] = Drug metabolism in mouse liver microsomes assessed as rate of metabolism; assay type: ADME
[20] = Drug absorption into hepatic portal vein of CD Sprague-Dawley rat at 3 mg/kg, po; assay type: ADME, organism-based; conditions: read-out: Drug absorption
Summary of the method: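 Male CD Sprague–Dawley rats dosed orally at 3 mg/kg. Absorption measured into the hepatic portal vein.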

[21] = Oral bioavailability in CD Sprague-Dawley rat at 300 mg/kg; assay type: ADME, organism-based; conditions: in vivo
Summary of the method: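 Male CD Sprague–Dawley rats dosed orally at 300 mg/kg. Vehicle was H2O–PEG200–DMSO (50:45:5). Oral bioavailability determined from blood concentrations.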

[22] = Elimination in iv dosed dog urine; assay type: ADME, organism-based, Canis lupus familiaris; conditions: read-out: Drug excretion
Summary of the method: (§2)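 Beagle dogs dosed iv at 1 mg/kg, or subcutaneously in one dog. Parent compound measured in urine.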

[23] = Elimination in sc dosed dog urine; assay type: ADME, organism-based, Canis lupus familiaris; conditions: read-out: Drug excretion; summary of the method: as §2
[24] = Bioavailability in human; assay type: ADME, organism-based; conditions: in vivo
[25] = Elimination half life in Beagle dog at 2 mg/kg, po and 1 mg/kg, iv; assay type: ADME, organism-based, Canis lupus familiaris; conditions: in vivo, read-out: beta t1/2 (converted)
Summary of the method: (§3)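 Male CD Sprague–Dawley rats and Beagle dogs. Solution in H2O–PEG200–DMSO (50:45:5), given iv at 1 mg/kg, and po at 3 mg/kg (rat) or 2 mg/kg (dog). Vss and elimination half-life derived after iv dosing.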

[26] = Elimination half life in CD Sprague-Dawley rat at 3 mg/kg, po and 1 mg/kg, iv; assay type: ADME, organism-based; conditions: in vivo, read-out: beta t1/2 (converted); summary of the method: as §3
[27] = Volume of distribution at steady state in CD Sprague-Dawley rat at 3 mg/kg, po and 1 mg/kg, iv; assay type: ADME, organism-based; conditions: in vivo; summary of the method: as §3
[28] = Volume of distribution at steady state in Beagle dog at 2 mg/kg, po and 1 mg/kg, iv; assay type: ADME, organism-based, Canis lupus familiaris; conditions: in vivo; summary of the method: as §3
[29] = Drug uptake in rat brain at 1 mg/kg, iv bolus dose; assay type: ADME, organism-based; conditions: in vivo
Summary of the method: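 Rats given a 1 mg/kg intravenous bolus. Brain and blood sampled at 5 min; brain–blood ratio and brain concentration determined, n = 3.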

[30] = Ratio of drug level in rat brain to blood at 1 mg/kg, iv bolus dose measured after 5 mins

| SMILES | Kb (Histamine H1 receptor [7]) [nM] | Ki (Histamine H1 receptor [8]) [nM] | Ki [9] [nM] | Ki [10] [nM] | logD [11] | IC50 [12] [nM] | other results |
| --- | --- | --- | --- | --- | --- | --- | --- |
| COCCCC(=O)NCCN1CCC[C@@H]1Cn1nc(Cc2ccc(Cl)cc2)c2ccccc2c1=O | – | – | – | – | – | – | Activity (Cavia porcellus [1]): Active; inhibition [2]: > 50%; inhibition [3]: > 50%; inhibition [4]: > 50%; inhibition [5]: > 50%; inhibition [6]: > 50% |
| COCCCC(=O)N(C)CCN1CCC[C@@H]1Cn1nc(Cc2ccc(Cl)cc2)c2ccccc2c1=O | 0.1 | 3.16 | 31.6 | 126 | 3.5 | 398 | – |
| COCCCC(=O)NCCN1CCC[C@@H]1Cn1nc(Cc2ccc(Cl)cc2)c2ccccc2c1=O.Cl | – | – | – | – | – | – | Time (Cavia porcellus [13]): <48 h; Drug metabolism [14]: Metabolite_Detected; CLint scaled [15]: > 50 mL/min/g; Drug metabolism [16]: 12 mL/min/g; Drug metabolism [17]: 25 mL/min/g; Drug metabolism [18]: 50 mL/min/g; Drug metabolism [19]: 50 mL/min/g; Fa [20]: 3%; bioavailability [21]: < 3%; dose excreted [22]: < 3%; dose excreted [23]: < 3% |
| CC(C)C(=O)NCCN1CCC[C@@H]1Cn1nc(Cc2ccc(Cl)cc2)c2ccccc2c1=O | 0.132 | 3.98 | 3.98 | 63.1 | 3.2 | 398 | – |
| CN1CCCC(n2nc(Cc3ccc(Cl)cc3)c3ccccc3c2=O)CC1 (stereo unspecified) [AZELASTINE] | – | – | – | – | 2.3 | – | bioavailability [24]: 40% |
| COCCCC(=O)NCCN1CCC[C@@H]1Cn1nc(Cc2ccc(Cl)cc2)c2ccccc2c1=O.O=C(O)C(F)(F)F | – | – | – | – | 3.5 | – | Time (Cavia porcellus [13]): <48 h; half-life [25]: 30 min; half-life [26]: 12 min; Vdss [27]: 0.7 L/kg; Vdss [28]: 1.1 L/kg; Drug uptake [29]: 121 ng/g; Kp at 5 min [30]: 0.18 |
| O=C(NCCN1CCC[C@@H]1Cn1nc(Cc2ccc(Cl)cc2)c2ccccc2c1=O)C1CCOCC1 | 0.794 | 10 | 200 | – | 3.3 | 794 | – |
| O=C(NCCN1CCC[C@@H]1Cn1nc(Cc2ccc(Cl)cc2)c2ccccc2c1=O)C1CCCC1 | 0.316 | 3.98 | 79.4 | 79.4 | 3.9 | 50.1 | – |
| COCCNC(=O)CCCN1CCC[C@@H]1Cn1nc(Cc2ccc(Cl)cc2)c2ccccc2c1=O | 0.501 | 0.794 | 6.31 | 10 | 2.5 | 39.8 | – |

Continued, in another order:

| Kb (Histamine H1 receptor [7]) [nM] | Ki (Histamine H1 receptor [8]) [nM] | Ki [9] [nM] | Ki [10] [nM] | logD [11] | SMILES | IC50 [12] [nM] | other results |
| --- | --- | --- | --- | --- | --- | --- | --- |
| 0.631 | 0.794 | 31.6 | 79.4 | 3.7 | CCCC(=O)NCCN1CCC[C@@H]1Cn1nc(Cc2ccc(Cl)cc2)c2ccccc2c1=O | 63.1 | – |
| 0.251 | 0.631 | 15.8 | 15.8 | 3.4 | CCC(=O)NCCN1CCC[C@@H]1Cn1nc(Cc2ccc(Cl)cc2)c2ccccc2c1=O | 200 | – |
| 0.2 | 1.26 | 50.1 | 31.6 | 3.1 | COCC(=O)NCCN1CCC[C@@H]1Cn1nc(Cc2ccc(Cl)cc2)c2ccccc2c1=O | 200 | – |
| 0.501 | 0.794 | 7.94 | 63.1 | 3.2 | COCCC(=O)NCCN1CCC[C@@H]1Cn1nc(Cc2ccc(Cl)cc2)c2ccccc2c1=O | 398 | – |
| 0.158 | 5.01 | 10 | 31.6 | 3.3 | CCCNC(=O)CCCN1CCC[C@@H]1Cn1nc(Cc2ccc(Cl)cc2)c2ccccc2c1=O | 1.58 | – |
